# Laboratory results reported in ChEMBL document CHEMBL1138405, “Limonoid orthoacetates and antiprotozoal compounds from the roots of Pseudocedrela kotschyi” (J Nat Prod, 2007).
# What was measured:
# Trypanosoma cruzi = test: Antiprotozoal activity against Trypanosoma cruzi Tulahuen C2C4 trypomastigotes in L6 cells; assay type: functional, organism-based
# [1] = tested on: Trypanosoma brucei rhodesiense; test: Antiprotozoal activity against Trypanosoma brucei rhodesiense STIB900; assay type: functional, organism-based
# Plasmodium falciparum = test: Antiplasmodial activity against Plasmodium falciparum K1; assay type: functional, organism-based
# How it was run: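 P. falciparum K1 is a strain resistant to chloroquine and pyrimethamine.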
# L6 = test: Cytotoxicity against rat L6 cells; assay type: cell-based
# Leishmania donovani = test: Antiprotozoal activity against Leishmania donovani MHOM/ET/67/L82 amastigotes; assay type: functional, organism-based
# How it was run: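 L. donovani tested as axenic amastigotes.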
smiles,measurement,setting,value
O=C(Cn1ccnc1[N+](=O)[O-])NCc1ccccc1 [BENZNIDAZOLE],IC50,Trypanosoma cruzi,0.74 µg/mL
CC1(C)C(=O)C=C[C@]2(C)[C@H]3CC[C@@]4(C)[C@H](c5ccoc5)OC(=O)[C@H]5O[C@]54[C@]3(C)C(=O)C[C@@H]12 [DEACETOXY-7-OXOGEDUNIN],IC50,[1],3.4 µg/mL
same,IC50,Trypanosoma cruzi,> 30 µg/mL
same,IC50,Plasmodium falciparum,1.77 µg/mL
same,IC50,L6,> 90 µg/mL
same,IC50,Leishmania donovani,0.994 µg/mL
CC1(C)C(=O)C=C[C@]2(C)[C@H]3CC[C@@]4(C)[C@H](c5ccoc5)OC(=O)[C@H]5O[C@]54[C@]3(C)[C@H](O)C[C@@H]12 [DEACETYLGEDUNIN],IC50,[1],3.45 µg/mL
same,IC50,Trypanosoma cruzi,5.2 µg/mL
same,IC50,Plasmodium falciparum,1.36 µg/mL
same,IC50,L6,13.3 µg/mL
same,IC50,Leishmania donovani,1.4 µg/mL
COC(=O)C[C@@H]1[C@](C)([C@@H](OC(C)=O)c2ccoc2)CC[C@@]23OC4(C)O[C@@]12[C@H](OC(=O)C(C)C)[C@@]1(OC(C)=O)[C@@H](OC(C)=O)[C@@]2(C)C[C@@]1(O4)[C@]31COC(=O)C[C@@H]21 [KOTSCHYIN A],IC50,[1],11.6 µg/mL
same,IC50,Trypanosoma cruzi,> 30 µg/mL
same,IC50,Plasmodium falciparum,> 5 µg/mL
same,IC50,L6,> 90 µg/mL
same,IC50,Leishmania donovani,> 30 µg/mL
CCCCCCCCCCCCCCCCOP(=O)([O-])OCC[N+](C)(C)C [MILTEFOSINE],IC50,Leishmania donovani,0.12 µg/mL
COc1cc([C@@H]2c3cc4c(cc3[C@H](O)[C@H]3COC(=O)[C@H]23)OCO4)cc(OC)c1OC [PODOFILOX],IC50,L6,0.005 µg/mL
